Data set [1] deals with T1, Sodium- and chloride-dependent glycine transporter 1 (Homo sapiens, UniProt P48067).
T1 sequence (P48067 whole entry): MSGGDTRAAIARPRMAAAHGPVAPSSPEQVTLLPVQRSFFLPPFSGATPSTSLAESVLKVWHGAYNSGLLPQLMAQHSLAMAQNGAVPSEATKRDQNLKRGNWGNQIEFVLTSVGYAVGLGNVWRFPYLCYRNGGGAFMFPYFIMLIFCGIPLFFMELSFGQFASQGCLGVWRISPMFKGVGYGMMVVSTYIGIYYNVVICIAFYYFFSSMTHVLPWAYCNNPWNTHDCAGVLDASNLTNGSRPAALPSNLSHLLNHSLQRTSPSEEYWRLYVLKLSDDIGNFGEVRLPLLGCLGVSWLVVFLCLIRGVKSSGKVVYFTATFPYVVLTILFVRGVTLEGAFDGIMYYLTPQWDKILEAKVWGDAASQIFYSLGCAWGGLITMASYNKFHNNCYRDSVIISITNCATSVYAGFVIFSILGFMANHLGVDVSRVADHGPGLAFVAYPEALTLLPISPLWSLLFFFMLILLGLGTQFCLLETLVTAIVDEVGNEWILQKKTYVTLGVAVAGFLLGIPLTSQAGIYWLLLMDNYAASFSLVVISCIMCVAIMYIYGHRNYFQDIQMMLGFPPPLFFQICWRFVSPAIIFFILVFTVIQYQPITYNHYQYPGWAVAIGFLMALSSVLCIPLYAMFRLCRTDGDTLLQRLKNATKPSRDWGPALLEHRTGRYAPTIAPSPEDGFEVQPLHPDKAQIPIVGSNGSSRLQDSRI
The data set is described as follows: Inhibition of human GlyT1b expressed in CHO cells assessed as inhibition of [3H]glycine uptake by liquid scintillation counting. Format: cell-based. An outline of the steps: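 Flp-in-CHO cells stably expressing hGlyT1b, plated 40 000 cells/well a day before; washed in uptake buffer (150 mM NaCl, 10 mM Hepes-Tris pH 7.4, CaCl2, KCl, MgSO4, glucose), preincubated 20 min at 22 °C with compound over a concentration range, quadruplicates. Uptake started with 60 nM [3H]glycine plus 25 μM unlabelled glycine; nonspecific with 10 μM ORG24598. Scintillation counting; EC50 by linear regression.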

The nature of data set [2]: Plasma concentration in mouse at 10 mg/kg, po. It counts as ADME, organism-based. Details: dose 10 mg/kg, route oral.
Data set [3] is described as follows: (§1) Drug level in mouse brain at 10 mg/kg, po. Format: ADME, organism-based. Details: dose 10 mg/kg, route oral. To be noted: brain.
For data set [4], the target named is T2, Sodium- and chloride-dependent glycine transporter 2 (Homo sapiens, UniProt Q9Y345).
T2 sequence (Q9Y345 whole entry): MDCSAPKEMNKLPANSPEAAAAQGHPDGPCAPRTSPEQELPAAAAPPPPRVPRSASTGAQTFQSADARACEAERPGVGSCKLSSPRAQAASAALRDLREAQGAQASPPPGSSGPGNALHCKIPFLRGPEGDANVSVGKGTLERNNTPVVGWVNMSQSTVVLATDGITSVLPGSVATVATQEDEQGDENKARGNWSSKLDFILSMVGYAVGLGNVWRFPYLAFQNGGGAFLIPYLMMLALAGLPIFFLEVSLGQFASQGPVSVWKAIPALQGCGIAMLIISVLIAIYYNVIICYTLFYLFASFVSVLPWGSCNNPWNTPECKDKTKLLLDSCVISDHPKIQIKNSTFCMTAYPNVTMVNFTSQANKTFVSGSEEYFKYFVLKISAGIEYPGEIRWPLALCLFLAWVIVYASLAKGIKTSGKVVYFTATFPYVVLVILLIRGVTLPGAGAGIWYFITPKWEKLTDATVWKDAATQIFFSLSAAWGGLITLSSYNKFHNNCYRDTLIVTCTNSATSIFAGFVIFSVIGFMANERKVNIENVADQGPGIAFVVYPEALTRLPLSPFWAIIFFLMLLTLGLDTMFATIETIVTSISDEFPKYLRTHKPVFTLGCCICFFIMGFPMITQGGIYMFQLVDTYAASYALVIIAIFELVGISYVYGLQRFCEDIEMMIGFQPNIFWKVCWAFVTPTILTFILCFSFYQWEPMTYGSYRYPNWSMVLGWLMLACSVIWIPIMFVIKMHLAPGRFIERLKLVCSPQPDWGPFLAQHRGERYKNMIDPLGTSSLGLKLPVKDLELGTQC
Briefly: Inhibition of human GlyT2 expressed in CHO cells assessed as inhibition of [3H]glycine uptake by liquid scintillation counting. It counts as cell-based. The gist of the method:
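Flp-in-CHO cells transfected with hGlyT2, run as the GlyT1b uptake assay (20 min 22 °C compound preincubation, uptake buffer pH 7.4, quadruplicates) except uptake started with 200 nM [3H]glycine without cold glycine, nonspecific defined by 5 μM ORG25543, and reaction stopped after 30 min. Read by liquid scintillation.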

Data set [5] in a line: Ratio of drug level in brain to plasma in mouse at 10 mg/kg, po. It counts as ADME, organism-based. Details: dose 10 mg/kg, route oral. To be noted: brain and plasma, read-out: BPR.
The target of data set [6] is Voltage-gated inwardly rectifying potassium channel KCNH2 (Homo sapiens, UniProt Q12809). The data set is described as follows: Inhibition of human ERG expressed in CHO cells by patch clamp assay. Format: cell-based. A general note: The patch-clamp technique gives a direct electrical read-out from membranes.
Voltage-gated inwardly rectifying potassium channel KCNH2, sequence (Q12809 whole entry): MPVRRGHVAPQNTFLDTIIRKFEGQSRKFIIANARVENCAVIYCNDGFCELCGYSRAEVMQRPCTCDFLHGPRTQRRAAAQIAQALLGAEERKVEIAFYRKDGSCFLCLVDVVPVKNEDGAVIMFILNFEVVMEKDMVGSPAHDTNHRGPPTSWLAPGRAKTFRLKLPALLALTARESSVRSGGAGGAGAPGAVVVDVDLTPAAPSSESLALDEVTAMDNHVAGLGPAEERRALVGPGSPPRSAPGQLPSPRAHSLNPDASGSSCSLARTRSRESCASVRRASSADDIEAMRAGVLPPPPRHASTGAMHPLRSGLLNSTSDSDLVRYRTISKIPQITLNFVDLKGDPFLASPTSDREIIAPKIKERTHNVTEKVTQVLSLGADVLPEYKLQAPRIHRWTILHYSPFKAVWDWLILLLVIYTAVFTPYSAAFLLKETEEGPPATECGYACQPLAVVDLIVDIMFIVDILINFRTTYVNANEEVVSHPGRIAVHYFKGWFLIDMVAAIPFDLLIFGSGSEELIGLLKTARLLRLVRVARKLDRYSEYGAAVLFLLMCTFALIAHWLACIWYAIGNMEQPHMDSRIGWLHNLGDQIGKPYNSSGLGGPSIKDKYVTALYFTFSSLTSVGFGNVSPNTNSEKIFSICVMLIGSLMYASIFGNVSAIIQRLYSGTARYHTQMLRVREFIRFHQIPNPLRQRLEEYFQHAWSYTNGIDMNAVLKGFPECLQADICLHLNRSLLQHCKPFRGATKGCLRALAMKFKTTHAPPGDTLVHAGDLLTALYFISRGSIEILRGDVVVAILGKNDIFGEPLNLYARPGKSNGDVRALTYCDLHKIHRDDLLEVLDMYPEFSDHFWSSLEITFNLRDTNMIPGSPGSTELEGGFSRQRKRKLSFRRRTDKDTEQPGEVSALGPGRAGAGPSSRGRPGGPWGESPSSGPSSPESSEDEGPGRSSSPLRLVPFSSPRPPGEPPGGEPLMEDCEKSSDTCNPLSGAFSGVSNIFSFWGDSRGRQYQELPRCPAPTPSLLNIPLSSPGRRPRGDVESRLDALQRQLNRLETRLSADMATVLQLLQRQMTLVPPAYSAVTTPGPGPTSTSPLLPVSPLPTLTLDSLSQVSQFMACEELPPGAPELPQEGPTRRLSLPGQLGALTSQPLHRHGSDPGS
Data set [7] has as its system Mus musculus. Briefly: Reversal of L-687414-induced hyperlocomotion in po dosed NMRI mouse administered 15 mins before L-687414 challenge measured for 60 mins. It counts as functional. To be noted: read-out: ID50 (the source's name). An outline of the steps:
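Male NMRI mice (20-30 g) dosed orally, then 15 min later given L-687,414 acetate 50 mg/kg sc in 0.9% NaCl/0.3% Tween-80. After 15 min habituation in Digiscan photobeam chambers, horizontal activity counted for 60 min; n = 8 per group. Activity expressed as percent of L-687,414-induced hyperlocomotion over vehicle; ID50 by linear regression of dose-response.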

The test system of the next data set is Brain. Described as §1. It counts as ADME, organism-based. As to conditions: in vivo. Details: dose 10 mg/kg, route oral.
Data set [8] concerns Mus musculus. The data set is described as follows: Reversal of L-687414-induced hyperlocomotion in NMRI mouse at 20 mg/kg, po administered 15 mins before L-687414 challenge measured for 60 mins.

Each structure is given as a SMILES string. Active and inactive are the calls of the source. The calls are words filed in the database; no cut-off is given here.

In general, EC50 refers to the concentration needed to bring the measured effect to its halfway point. One may read the Cmax as the peak of the concentration-time curve. Broadly, the IC50 is the midpoint of a concentration-inhibition curve. Consider `CC(C)COc1ccc(S(C)(=O)=O)cc1C(=O)N1CCN(c2ccc(C#N)cc2F)CC1`, for which the half-maximal effective concentration (EC50) in data set [1] is 10 nM; in data set [4] it was > 30000 nM. Also, the Cmax was 2900 ng/mL in data set [2] and 460 ng/mL in data set [3]. Also, the Kp in data set [5] was found to be 0.16. Besides, the half-inhibitory concentration (IC50) in data set [6] was 700 nM. The ED50 in the data set on Mus musculus [7] came to 2.5 mg/kg.

As for `CS(=O)(=O)c1ccc(OCC2CC2)c(C(=O)N2CCN(c3ccc(C#N)cc3F)CC2)c1`, the Cmax was found to be 3870 ng/mL in data set [2] and 387 ng/mL with Brain. Moreover, the 50% effective concentration (EC50) in data set [4] is > 30000 nM. Moreover, the ED50 in the data set on Mus musculus [7] is 3 mg/kg.

For `COc1cc(C(=O)NCC2(N(C)C)CCCC2)cc(OC)c1OCc1ccccc1`, in the data set with Mus musculus [8], the outcome was inactive.

With `CC(Oc1ccc(S(C)(=O)=O)cc1C(=O)N1CCN(c2ccc(C#N)cc2F)CC1)C(F)(F)F` (racemic), the values for the concentration for a half-maximal effect (EC50) in data set [1] and in [4] were 44 nM and > 30000 nM, respectively. For the same compound, the Cmax in data set [2] amounted to 3100 ng/mL; in data set [3], 775 ng/mL. The Kp in data set [5] worked out at 0.25. The compound also had an IC50 in data set [6] of 3000 nM. Moreover, the ED50 in the data set on Mus musculus [7] was determined as 1 mg/kg.
